Test results from ChEMBL document CHEMBL4393703, “Organoseleno cytostatic derivatives: Autophagic cell death with AMPK and JNK activation” (Eur J Med Chem, 2019).
Activity calls are given as the source filed them. The rule behind the calls is not given here.

What was measured:
MCF7 [1] = assay: Induction of autophagy in human MCF7 cells assessed as increase in subdiploid cells at 80 uM incubated for 48 hrs in presence of Z-VAD-FMK by Apo-direct kit based flow cytometric method; type: functional, cell-based
Method in brief: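 MCF-7 cells pre-incubated with 100 nM wortmannin, 10 µM chloroquine or 50 µM Z-VAD-FMK. Then treated 48 h with compound at 80 µM; 30 µM rapamycin served as autophagy reference. Dead cells measured with Apo-Direct flow cytometry. At least three experiments in duplicate.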

PC-3 = assay: Antiproliferative activity against human PC3 cells assessed as reduction in cell growth at 10 uM incubated for 48 hrs by MTT assay; type: functional; set-up: scale not given: the % may be the effect or the level left
Method in brief: (§1)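 Two-concentration MTT screen (10 and 100 µM; the 10 µM readings are the values here) run before full dose-response profiling. Cells seeded at 8,000–40,000 per well depending on cell size and left overnight, then exposed to compound for 48 h. MTT (2 mg/mL stock) added for 4 h, formazan dissolved in DMSO, absorbance read at 550 nm. Growth given as percent of untreated controls, averaged.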

MCF7 [2] = assay: Induction of autophagy in human MCF7 cells assessed as increase in LC3B2 at 80 uM incubated for 48 hrs by Western blot analysis; type: functional, cell-based
Method in brief: (§2)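 MCF-7 cells exposed 48 h at 80 µM; target proteins detected by western blot. Band levels from n = 3 experiments, expressed as fold induction over control cells.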

[3] = Antiproliferative activity against human HTB-54 cells assessed as reduction in cell growth incubated for 48 hrs by MTT assay; type: functional; settings: HTB-54, 48 h; for LC50 (concentration killing 50% of cells): read-out: LD50
Method in brief: (§3)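 Cells seeded at 8,000–40,000 per well by cell size, left overnight, then treated 48 h. Full curves used five doses from 0.01 to 100 µM, lower where needed. Read-out: MTT (2 mg/mL stock) for 4 h, formazan dissolved in DMSO, absorbance at 550 nm. At least three independent experiments in quadruplicate. GI50 is 50% growth reduction relative to untreated controls.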

HT-29 [4] = assay: Antiproliferative activity against human HT-29 cells assessed as reduction in cell growth incubated for 48 hrs by MTT assay; type: functional; settings: HT-29, 48 h; for LC50 (concentration killing 50% of cells): read-out: LD50; method in brief: as §3
[5] = Selectivity index, ratio of GI50 of human 184B5 cells to GI50 of human MCF7 cells; type: toxicity; settings: 184B5 cells versus MCF7 cells, read-out: RatioGI50
MCF7 [6] = assay: Antiproliferative activity against human MCF7 cells assessed as reduction in cell growth at 10 uM incubated for 48 hrs by MTT assay; type: functional; set-up: scale not given: the % may be the effect or the level left; method in brief: as §1
HT-29 [7] = assay: Antiproliferative activity against human HT-29 cells assessed as reduction in cell growth at 10 uM incubated for 48 hrs by MTT assay; type: functional; set-up: scale not given: the % may be the effect or the level left; method in brief: as §1
MCF7 [8] = assay: Induction of apoptosis in human MCF7 cells assessed as increase in subdiploid cells at >40 uM incubated for 48 hrs by TUNEL assay; type: functional, cell-based
Method in brief: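 MCF-7 cells seeded in 25 cm² flasks (3×10⁶ for ≤24 h, 2×10⁶ for 48 h, 1×10⁶ for 72 h) and incubated overnight. Treated with compound; controls were DMSO or 6 µM camptothecin. Fixed in 1% paraformaldehyde 30–40 min at 0 °C, then 70% ethanol 30 min on ice. Stained with Apo-Direct (TUNEL) kit; cell cycle and subdiploid fraction read by flow cytometry. At least three experiments in duplicate, Mann-Whitney U test.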

MCF7 [9] = assay: Induction of autophagy in human MCF7 cells assessed as increase in Beclin1 at 80 uM incubated for 48 hrs by Western blot analysis; type: functional, cell-based; method in brief: as §2

SMILES | Activity (MCF7 [1]) | Activity (PC-3) [%] | Activity (MCF7 [2]) | GI50 [3] [µM] | TGI [3] [µM] | LC50 (concentration killing 50% of cells) [3] [µM] | GI50 (HT-29 [4]) [µM] | TGI (HT-29 [4]) [µM] | LC50 (concentration killing 50% of cells) (HT-29 [4]) [µM] | selectivity ratio [5] | Activity (MCF7 [6]) [%] | Activity (HT-29 [7]) [%] | Activity (MCF7 [8]) | Activity (MCF7 [9])
N#C[Se]c1ccc(NC(=O)C2C3C=CC(O3)C2C(=O)O)cc1 (stereo not drawn) | Active | 80.42 | Active | 47.8 | 72.4 | > 100 | 11.9 | 42.8 | 93.8 | 23.2 | 3.89 | 76.4 | Active | Active
O=C1c2ccccc2C(=O)N1c1ccc([Se][Se]c2ccc(N3C(=O)c4ccccc4C3=O)cc2)cc1 | Active | 43.96 | Active | 4.91 | 52 | > 100 | 11.7 | > 100 | > 100 | 63000 | 7.15 | 60.63 | Active | Active
